The record followed here is ChEMBL document CHEMBL1148737, “Quantitative structure-activity relationship studies of [(biphenyloxy)propyl]isoxazole derivatives. Inhibitors of human rhinovirus 2 replication” (J Med Chem, 2007).

One data set has as its system HeLa. Nature of the data set: Cytotoxicity against human HeLa cells. Format: cell-based. Further details: unit not given here. The essentials:
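2-day-old confluent HeLa monolayers were exposed to serial 2-fold compound dilutions for 72 h at 37 °C, 5% CO2. Cells were fixed and stained with crystal violet formalin, and the dye was extracted and read at 550/630 nm. Viability was expressed as percent of the mean of six mock-treated controls. CC50 is the concentration cutting viability by 50%.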

Data set [1] in a line: Selectivity index, ratio of CC50 for HeLa cells to IC50 for HRV2. Format: functional. A digest of the protocol:
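Computed as CC50 (HeLa, 72 h crystal violet viability) divided by IC50 (HRV-2 CPE inhibition in HeLa, 72 h), both in µg/mL.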

A further data set has as its system rhinovirus A2. Nature of the data set: Antiviral activity against HRV2 in HeLa cells by CPE assay. It counts as functional. Further details: unit not given here. The essentials: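 HRV-2 stock grown in HeLa cells. 1-day-old confluent HeLa monolayers were given compound in test medium (2% NCS) plus virus at MOI 0.01 after medium removal. CPE was scored 72 h post-infection by crystal violet uptake, with six uninfected and six infected untreated wells per plate and pleconaril as reference. IC50 was taken from mean dose-response curves of at least three separate experiments.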

As for `Cc1cc(CCCOc2c(C)cc(-c3ccc(-c4ccccc4)cc3)cc2C)on1`, the logCC50 in the data set with HeLa was 1.7. The logSI in data set [1] worked out at 0. Besides, the logIC50 in the data set on rhinovirus A2 amounted to 1.7.
In the data set with HeLa, `Cc1cc(CCCOc2c(C)cc(-c3ccc(OC(F)(F)F)cc3)cc2C)on1` registered a logCC50 of 1.03. The logSI in data set [1] was determined as 1. Also, in the data set on rhinovirus A2, the logIC50 was found to be 0.05.
The corresponding values for `Cc1cc(CCCOc2c(C)cc(-c3ccccc3C)cc2C)on1` are 0.66, 1.76 and -1.09.
The corresponding values for `Cc1cc(CCCOc2c(C)cc(-c3ccc(Br)cc3)cc2C)on1` are 0.68, 0.85 and -0.15.
On to `Cc1ccc(C)c(-c2cc(C)c(OCCCc3cc(C)no3)c(C)c2)c1`, for which the logCC50 in the data set with HeLa is 1.7. The logSI in data set [1] came to 0.6. In the data set on rhinovirus A2, this molecule displayed a logIC50 of 1.06.
The matching figures for `Cc1cc(CCCOc2c(C)cc(-c3ccc(C=O)cc3)cc2C)on1`: 1, 2.09 and -1.09.
The corresponding values for `CC(=O)c1ccc(-c2cc(C)c(OCCCc3cc(C)no3)c(C)c2)cc1` are 1.7, 2.33 and -0.63.
The corresponding values for `C=Cc1ccc(-c2cc(C)c(OCCCc3cc(C)no3)c(C)c2)cc1` are 2.3, 3.2 and -0.9.
On to `Cc1cc(CCCOc2c(C)cc(-c3cc(F)c(F)c(F)c3)cc2C)on1`, for which the logCC50 in the data set on HeLa is reported as 1.88. The logSI in data set [1] is 3.34. In addition, the logIC50 in the data set with rhinovirus A2 is listed as -1.46.
In the data set with HeLa, `Cc1cc(CCCOc2c(C)cc(-c3ccc(F)c(C)c3)cc2C)on1` registered a logCC50 of 1.28. Also, the logSI in data set [1] came out at 3.1. The same molecule gave a logIC50 in the data set with rhinovirus A2 of -1.82.
`Cc1cc(CCCOc2c(C)cc(-c3cc(C(F)(F)F)cc(C(F)(F)F)c3)cc2C)on1` came in with a logCC50 with HeLa of 1.7. Also, in data set [1], the logSI worked out at 0. The molecule also showed a logIC50 in the data set with rhinovirus A2 of 1.7.
In the data set with HeLa, `Cc1cc(CCCOc2c(C)cc(-c3cccc(F)c3)cc2C)on1` returned a logCC50 of 0.96. The logSI in data set [1] was 2.36. The molecule further registered a logIC50 in the data set on rhinovirus A2 of -1.4.
Regarding `Cc1cc(CCCOc2c(C)cc(-c3ccc(C(F)(F)F)cc3)cc2C)on1`, the logCC50 with HeLa turned out to be 1.08. The logSI in data set [1] was 2.05. The molecule further gave a logIC50 in the data set with rhinovirus A2 of -0.97.
The matching figures for `Cc1cc(CCCOc2c(C)cc(-c3cccc([N+](=O)[O-])c3)cc2C)on1`: 0.79, 2.25 and -1.47.
The matching figures for `Cc1cc(CCCOc2c(C)cc(-c3ccc(F)cc3F)cc2C)on1`: 0.9, 3.2 and -2.3.
`COc1cc(-c2cc(C)c(OCCCc3cc(C)no3)c(C)c2)cc(OC)c1OC` showed a logCC50 in the data set on HeLa of 1. Moreover, the logSI in data set [1] was 1.53. The molecule also displayed a logIC50 in the data set on rhinovirus A2 of -0.54.
The matching figures for `Cc1cc(CCCOc2c(C)cc(-c3ccc(C)c(C)c3)cc2C)on1`: 0.66, 1.97 and -1.31.
`Cc1cc(CCCOc2c(C)cc(-c3cccc(C(F)(F)F)c3)cc2C)on1` registered a logCC50 in the data set on HeLa of 1.08. Besides, in data set [1], the logSI came to 2.32. The molecule further came in with a logIC50 with rhinovirus A2 of -1.24.
As to `Cc1cc(CCCOc2c(C)cc(-c3cccc4ccccc34)cc2C)on1`, in the data set with HeLa, the logCC50 is reported as 0.96. Also, in data set [1], the logSI is listed as 1.16. Further, in the data set on rhinovirus A2, the logIC50 is recorded as -0.2.
Consider `Cc1cc(CCCOc2c(C)cc(-c3ccc(F)cc3)cc2C)on1`, for which, in the data set on HeLa, the logCC50 amounted to 1.7. In addition, the logSI in data set [1] turned out to be 3.74. Besides, in the data set on rhinovirus A2, the logIC50 was -2.05.
Consider `Cc1cc(CCCOc2c(C)cc(-c3noc(C(F)(F)F)n3)cc2C)on1` [PLECONARIL], for which the logCC50 in the data set with HeLa was 1.1. For the same molecule, the logSI in data set [1] is recorded as 2.8. Besides, in the data set on rhinovirus A2, the logIC50 is on record as -1.7.
